Measurements reported in ChEMBL document CHEMBL4765399, “Design, synthesis, and biological evaluation of 5-((8-methoxy-2-methylquinolin-4-yl)amino)-1H-indole-2-carbohydrazide derivatives as novel Nur77 modulators” (Eur J Med Chem, 2020).
The source made the active and inactive calls. No cut-off for these calls is given here.

Tests used:
[1] = molecular target: T1, Nuclear receptor subfamily 4immunitygroup A member 1 (Homo sapiens, UniProt P22736); assay: Modulation of Nur77 in human HepG2 cells assessed as induction of endoplasmic reticulum translocation at 2 uM incubated for 6 hrs by ER-tracker based confocal microscopy; type: subcellular; conditions: filed as modulator
T1 sequence (P22736 whole entry): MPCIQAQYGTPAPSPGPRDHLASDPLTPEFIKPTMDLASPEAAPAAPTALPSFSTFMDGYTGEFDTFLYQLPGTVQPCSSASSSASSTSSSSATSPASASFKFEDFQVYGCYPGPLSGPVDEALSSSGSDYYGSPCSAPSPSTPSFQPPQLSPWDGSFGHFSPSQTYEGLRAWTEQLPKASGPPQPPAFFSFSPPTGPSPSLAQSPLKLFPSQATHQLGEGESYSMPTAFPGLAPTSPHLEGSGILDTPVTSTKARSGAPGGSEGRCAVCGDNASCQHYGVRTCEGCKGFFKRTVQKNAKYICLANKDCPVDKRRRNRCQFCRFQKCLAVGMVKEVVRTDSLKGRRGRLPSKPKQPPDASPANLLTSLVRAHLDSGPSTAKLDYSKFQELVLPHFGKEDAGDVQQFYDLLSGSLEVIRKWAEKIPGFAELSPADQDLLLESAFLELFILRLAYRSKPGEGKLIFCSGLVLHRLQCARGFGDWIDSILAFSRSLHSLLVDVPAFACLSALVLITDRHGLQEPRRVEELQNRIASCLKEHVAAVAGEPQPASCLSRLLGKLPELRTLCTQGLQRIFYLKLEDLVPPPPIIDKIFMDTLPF
Procedure, shortened: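 HepG2 exposed to 2.0 µM for 6 h, then co-stained with Nur77 antibody and ER tracker; confocal imaging.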

HepG2 [2] = assay: Induction of endoplasmic reticulum stress in human HepG2 cells assessed as increase in CHOP protein expression incubated for 12 hrs by Western blot analysis; type: functional, cell-based; conditions: dose 0.5-2 µM
Procedure, shortened: (§1)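 HepG2, QGY-7703 and SMMC-7721 treated with graded concentrations for 12 h. Lysed in RIPA with inhibitors; 40-80 µg protein separated by SDS-PAGE, blotted to nitrocellulose, blocked 1 h in 5% milk, primary antibodies overnight (LC3, Beclin1, Bip, CHOP, TRB3), HRP secondaries, chemiluminescence.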

[3] = molecular target: T1, Nuclear receptor subfamily 4immunitygroup A member 1; assay: Binding affinity to Nur77 ligand binding domain (unknown origin) assessed as dissociation constant by fluorescence titration based analysis
Procedure, shortened: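 Intrinsic tryptophan fluorescence quench: 1 μM Nur77-LBD titrated with 0–4 μM ligand in about 0.2 μM steps (20 points). After 30 min at room temperature, read at 25 °C, excitation 280 nm, emission 340 nm. KD fitted to a two-state 1:1 complex model.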

HepG2 [4] = assay: Induction of apoptosis in human HepG2 cells assessed as late apoptotic cells at 1 uM incubated for 12 hrs by Annexin V-FITC/PI staining based flow cytometry (reference value: 1.1%); type: functional
HepG2 [5] = assay: Induction of autophagy in human HepG2 cells assessed as p62 degradation by western blot analysis; type: functional, cell-based
HepG2 [6] = assay: Induction of endoplasmic reticulum stress in human HepG2 cells transfected with shNur77 assessed as increase in PDI protein expression at 2 uM incubated for 6 hrs by confocal microsocopic analysis; type: functional, cell-based
Procedure, shortened: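 HepG2, or HepG2 plus shNur77 HepG2, treated with 2.0 µM for 6 h, fixed in 4% paraformaldehyde 20 min, permeabilised 0.1% Triton X-100, blocked in 5% BSA, stained with PDI antibody and imaged by confocal fluorescence microscopy.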

HepG2 [7] = assay: Induction of apoptosis in human HepG2 cells assessed as live cells at 1 uM incubated for 12 hrs by Annexin V-FITC/PI staining based flow cytometry (reference value: 94%); type: functional
QGY-7703 [8] = assay: Induction of endoplasmic reticulum stress in human QGY-7703 cells assessed as increase in bip protein expression incubated for 12 hrs by Western blot analysis; type: functional, cell-based; conditions: dose 0.5-2 µM; procedure, shortened: as §1
HepG2 [9] = assay: Antitumor activity against human HepG2 cells xenografted in BALB/c mouse assessed as tumor growth inhibition at 10 mg/kg/day, ip administered for 15 days; type: functional; conditions: 360 h, time 15 day
Procedure, shortened: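 Subcutaneous flank xenograft of 5×10^6 HepG2 cells in 4-week-old male Balb/c nude mice. At about 100 mm³, 15 mice were randomized into three groups: vehicle, 10 or 20 mg/kg i.p. daily for 15 days. Tumor size was measured every day, and tumors were excised and weighed at the end.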

[10] = molecular target: T1, Nuclear receptor subfamily 4immunitygroup A member 1; assay: Binding affinity to Nur77 ligand binding domain (unknown origin) assessed as fast association/dissociation kinetics by surface plasmon resonance analysis; conditions: filed as modulator
Procedure, shortened: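 SPR with Nur77-LBD, analyte injected at a series of concentrations; KD (equilibrium dissociation constant) and association/dissociation kinetics derived from the sensorgrams.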

HepG2 [11] = assay: Induction of apoptosis in human HepG2 cells assessed as cleaved PARP expression at 2 uM pretreated with ER stress inhibitor, 4-PBA for 2 hrs followed by incubation with compound for 12 hrs by Western blot analysis; type: functional, cell-based
Procedure, shortened: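 HepG2 cells grown to confluence were pretreated 2 h with 2 mM 3-MA (autophagy inhibitor) or 2 mM 4-PBA (ER stress inhibitor), then exposed to compound for 12 h. Proteins (40–80 µg, RIPA lysate) were resolved by SDS-PAGE and blotted for PARP, cleaved caspase-3/-9, Bcl-2 and Bax, with chemiluminescent detection.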

QGY-7703 [12] = assay: Inhibition of colony formation in human QGY-7703 cells at 2 uM incubated for 24 hrs measured after cell culturing for 15 days in normal medium by crystal violet staining based assay; type: functional; conditions: time 16.0 day
Procedure, shortened: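 500 HepG2, QGY-7703 or SMMC-7721 cells per well allowed to attach 24 h, exposed to DMSO or 2.0 µM for 24 h, then grown 15 days in plain medium. Colonies fixed 30 min in 4% paraformaldehyde, stained 15 min with 0.1% crystal violet, photographed and counted.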

SMMC-7721 [13] = assay: Induction of endoplasmic reticulum stress in human SMMC-7721 cells assessed as increase in TRB3 protein expression incubated for 12 hrs by Western blot analysis; type: functional, cell-based; conditions: dose 0.5-2 µM; procedure, shortened: as §1
QGY-7703 [14] = assay: Induction of endoplasmic reticulum stress in human QGY-7703 cells assessed as increase in TRB3 protein expression incubated for 12 hrs by Western blot analysis; type: functional, cell-based; conditions: dose 0.5-2 µM; procedure, shortened: as §1
HepG2 [15] = assay: Antiproliferative activity against human HepG2 cells assessed as reduction in cell viability incubated for 48 hrs by MTT assay; type: functional, cell-based; conditions: HepG2, 48 h
Procedure, shortened: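 MTT assay after 48 h exposure at six concentrations, range chosen by cytotoxicity. Inhibition = (ODcontrol − ODtest)/ODcontrol × 100%; IC50 is the concentration halving OD versus untreated cells. Means ± SD of three independent determinations. HepG2 and SMMC-7721 grown in DMEM, QGY-7703 and LO2 in RPMI 1640, with 10% FBS at 37 °C.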

SMMC-7721 [16] = assay: Induction of autophagy in human SMMC-7721 cells assessed as increase in LC3-II expression measured after 12 hrs by Western blot analysis; type: functional, cell-based; conditions: dose 0.5-2 µM; procedure, shortened: as §1
HepG2 [17] = assay: Induction of apoptosis in human HepG2 cells assessed as necrotic cells at 2 uM incubated for 12 hrs by Annexin V-FITC/PI staining based flow cytometry (reference value: 0.068 to 0.23%); type: functional
SMMC-7721 [18] = assay: Antiproliferative activity against human SMMC-7721 cells assessed as reduction in cell viability at 2 uM by MTT assay; type: functional, cell-based; conditions: time 12-48 hrs, TDE = time-dependent effect
Procedure, shortened: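 Cells treated with 2.0 µM over a time course; viability read by MTT. HepG2, SMMC-7721 kept in DMEM, QGY-7703 in RPMI 1640, with 10% FBS at 37 °C and 5% CO2.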

HepG2 [19] = assay: Antitumor activity against human HepG2 cells xenografted in BALB/c mouse assessed as induction of ER stress by measuring increase in bip level in tumor tissue at 10 to 20 mg/kg/day, ip administered for 15 days by immunohistochemical analysis; type: functional, organism-based; conditions: dose 10-20 mg/kg/day, time 15.0 day
Procedure, shortened: (§2)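 HepG2 cells (5×10^6) injected subcutaneously into flanks of 4-week-old male Balb/c nude mice. At about 100 mm³, 15 mice were randomized to vehicle, 10 or 20 mg/kg i.p. once daily for 15 days. Tumors were then excised for immunostaining of paraffin sections (5 μm) or for western blot.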

HepG2 [20] = assay: Disruption of mitochondrial membrane potential in human HepG2 cells assessed as green fluorescence intensity at 2 uM incubated for 12 hrs by JC-1 staining based flow cytometry (reference value: 41669 units); type: functional
HepG2 [21] = assay: Antitumor activity against human HepG2 cells xenografted in BALB/c mouse assessed as induction of ER stress by measuring increase in TRB3 level in tumor tissue at 10 to 20 mg/kg/day, ip administered for 15 days by immunohistochemical analysis; type: functional, organism-based; conditions: dose 10-20 mg/kg/day, time 15.0 day; procedure, shortened: as §2

Activity [1]: Active
Kd [3]: 1340 nM
Activity [10]: Active
IC50 (HepG2 [15]): 600 nM
Compound: COc1cccc2c(Nc3ccc4[nH]c(C(=O)N/N=C/c5ccc(SC)cc5)cc4c3)cc(C)nc12
Activity (HepG2 [2]): Dose-dependent effect
Activity (HepG2 [4]): 16.1%
Activity (HepG2 [5]): inactive
Activity (HepG2 [6]): inactive
Activity (HepG2 [7]): 65%
Activity (QGY-7703 [8]): Dose-dependent effect
inhibition in vivo at 10 mg/kg/day (HepG2 [9]): 36.7%
Activity (HepG2 [11]): inactive
inhibition (QGY-7703 [12]): Active
Activity (SMMC-7721 [13]): Dose-dependent effect
Activity (QGY-7703 [14]): Dose-dependent effect
Activity (SMMC-7721 [16]): Dose-dependent effect
Activity (HepG2 [17]): 0%
Activity (SMMC-7721 [18]): Tde
Activity (HepG2 [19]): Active
Activity (HepG2 [20]): 71731 U
Activity (HepG2 [21]): Active
